# Assay results gathered from unrelated publications.
# Lines come from different studies, so protocols differ.
# Read-out: metabolic stability
Structure (SMILES),species,medium,concentration,time,pH,measurement,value
CS(=O)(=O)c1ccc(-c2cnc(N)c(-c3ccc(C(F)(F)F)nc3)c2)cc1,male rat,liver microsomes,1 µM,,,microsomal CLint,< 11.6 µL/min/mg
COc1ccc(-c2nc3ccccn3c2N(C)c2ccc(F)cc2)nc1,rat,hepatocytes,,,,hepatocyte CLint,> 300 µL/min/10⁶ cells
CC(C)N1Cc2cc(C(F)(F)F)ncc2C2=CN=C(NCc3c(F)ccc4c3CCO4)N3C=NC(C1=O)C23 (stereo not drawn),rat,liver microsomes,100 µM,30 min,,scaled CLint,18.9 mL/min/kg
O=c1[nH]c(=S)n(Cc2ccc(Cl)cc2CNCC(F)(F)F)c2cc[nH]c12,rat,hepatocytes,,,,hepatocyte CLint,30 µL/min/10⁶ cells
C[C@H](C(=O)NC1Cc2ccccc2C1)c1ccccc1,rat,liver microsomes,1 µM,,,microsomal CLint,> 200 µL/min/mg
Cc1cccnc1C(=O)Nc1ccc(N2C(=O)c3cccc(Cl)c3C2=O)c(Cl)c1,rat,liver microsomes,1 µM,,pH 7.4,scaled CLint,95.9 mL/min/kg
COc1ccc(-c2nc3ccc(OC)cn3c2Nc2ccc(F)cc2)nc1,rat,hepatocytes,,,,hepatocyte CLint,76 µL/min/10⁶ cells
CC(F)(F)CN1Cc2cc(C(F)(F)F)ncc2C2=CN=C(NCc3c(F)ccc4c3CCO4)N3C=NC(C1=O)C23 (stereo not drawn),rat,liver microsomes,100 µM,30 min,,scaled CLint,16.6 mL/min/kg
O=c1ccc2ccc(O)cc2o1,rat,liver S9,2 µM,,pH 7.4,scaled CLint,787 mL/min/kg
C[C@H](C(=O)NC1Cc2ccccc2C1)c1ccc(F)cc1,rat,liver microsomes,1 µM,,,microsomal CLint,> 200 µL/min/mg
CCOc1c(O)cc(Br)c2c1CN1CCc3cc(OCC(F)F)c(O)cc3[C@@H]1C2,rat,liver S9,2 µM,,pH 7.4,scaled CLint,902 mL/min/kg
COc1ccc(-c2nc3ccc(OC)cn3c2N(C)c2ccc(F)cc2)nc1,rat,hepatocytes,,,,hepatocyte CLint,> 300 µL/min/10⁶ cells
O=C(Nc1ccc(N2C(=O)c3cccc(Cl)c3C2=O)c(Cl)c1)c1ncccc1Cl,rat,liver microsomes,1 µM,,pH 7.4,scaled CLint,39.9 mL/min/kg
c1ccc(-c2nc3n(c2-c2ccncc2)CCC3)nc1,rat,hepatocytes,,,,hepatocyte CLint,4.8 µL/min/10⁶ cells
CC(=O)c1cccc(OCc2cc(C(=O)N(C)[C@@H](C)c3ccccn3)no2)c1,rat,liver microsomes,,,,scaled CLint,770 mL/min/kg
